Measurements as given in PMC7104901 (Diabetes Technology & Therapeutics, 2020).

What was measured:
Format in all cases: in vivo, human
[1] = test system: subjects with type 1 diabetes; assay: Euglycemic clamp pharmacodynamics; details: for Clamp stopped prematurely due to BG reaching threshold (≥200 mg/dL for 30 min): number of subjects after 0.3 U/kg single dose; for GIR-AUC0–12h treatment ratio, point estimate (90% CI): 0.3 U/kg single dose, euglycemic clamp
Procedure, shortened: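 Randomized, double-blind, 3-period crossover in adult males with T1D; fasted single 0.3 U/kg subcutaneous dose after basal-insulin washout (≥48 h), glulisine stopped ≥10 min predose, BG stable ≥1 h without glucose. A Biostator tracked arterialized venous BG and GIR continuously for 12 h, calibrated every 30 min. Stopped early if BG exceeded 200 mg/dL without glucose for 30 min. Weight-standardized GIR-AUC0–12h given as ratio of geometric means (90% CI).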

[2] = Plasma insulin aspart pharmacokinetics after single subcutaneous dose; details: linear mixed effects model, 0.3 U/kg single dose
Procedure, shortened: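 Adults with type 1 diabetes, off basal insulin ≥48 h and fasted overnight, clamped at blood glucose 100 mg/dL before subcutaneous dosing. Plasma was separated within 20 min and stored at −60 to −80°C. Samples were assayed by LC-MS/MS (100–8000 pg/mL, LLOQ 100 pg/mL) and censored at any rescue insulin. AUCs used the log-linear trapezoidal rule. Log-parameters were analysed by mixed model and back-transformed with 90% CI.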

[3] = test system: subjects with type 1 diabetes; assay: Safety and tolerability; details: single 0.3 U/kg dose
Procedure, shortened: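 Adult males with T1D each got a fasted single subcutaneous 0.3 U/kg dose per period in a double-blind 3-period crossover under 12 h euglycemic clamp. Safety was assessed by 12-lead ECG, vital signs, routine laboratory tests, physical examination, adverse event reporting and injection-site reaction assessment. Treatment-emergent events were counted as subjects reporting per treatment.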

[4] = ratio of geometric means vs. NN-Asp-EU
[5] = ratio of geometric means vs. NN-Asp-US

Substance | Clamp stopped prematurely due to BG reaching threshold (≥200 mg/dL for 30 min) [1] | GIR-AUC0–12h treatment ratio, point estimate (90% CI) [1, 4] | INS-AUCinf treatment ratio, point estimate (90% CI) [2, 4] | INS-AUClast treatment ratio, point estimate (90% CI) [2, 4] | INS-Cmax treatment ratio, point estimate (90% CI) [2, 4] | GIR-AUC0–12h treatment ratio, point estimate (90% CI) [1, 5] | Tolerability [3] | INS-AUCinf treatment ratio, point estimate (90% CI) [2, 5] | INS-AUClast treatment ratio, point estimate (90% CI) [2, 5] | INS-Cmax treatment ratio, point estimate (90% CI) [2, 5]
insulin aspart [NN-Asp-EU] | 15 subjects |  |  |  |  |  |  |  |  | 
insulin aspart [NN-Asp-US] | 18 subjects | 0.97 (0.90–1.05) | 1.00 (0.95–1.04) | 1.00 (0.95–1.05) | 1.04 (0.96–1.12) |  |  |  |  | 
insulin aspart [SAR-Asp] | 17 subjects | 0.96 (0.89–1.04) | 0.92 (0.88–0.96) | 0.93 (0.88–0.97) | 0.97 (0.90–1.05) | 0.99 (0.91–1.07) | well tolerated | 0.92 (0.88–0.96) | 0.93 (0.89–0.98) | 0.93 (0.87–1.01)
